Data set [1] concerns the target T1, Leucyl-cystinyl aminopeptidase (Mus musculus, UniProt Q8C129).
T1 sequence (Q8C129 whole entry): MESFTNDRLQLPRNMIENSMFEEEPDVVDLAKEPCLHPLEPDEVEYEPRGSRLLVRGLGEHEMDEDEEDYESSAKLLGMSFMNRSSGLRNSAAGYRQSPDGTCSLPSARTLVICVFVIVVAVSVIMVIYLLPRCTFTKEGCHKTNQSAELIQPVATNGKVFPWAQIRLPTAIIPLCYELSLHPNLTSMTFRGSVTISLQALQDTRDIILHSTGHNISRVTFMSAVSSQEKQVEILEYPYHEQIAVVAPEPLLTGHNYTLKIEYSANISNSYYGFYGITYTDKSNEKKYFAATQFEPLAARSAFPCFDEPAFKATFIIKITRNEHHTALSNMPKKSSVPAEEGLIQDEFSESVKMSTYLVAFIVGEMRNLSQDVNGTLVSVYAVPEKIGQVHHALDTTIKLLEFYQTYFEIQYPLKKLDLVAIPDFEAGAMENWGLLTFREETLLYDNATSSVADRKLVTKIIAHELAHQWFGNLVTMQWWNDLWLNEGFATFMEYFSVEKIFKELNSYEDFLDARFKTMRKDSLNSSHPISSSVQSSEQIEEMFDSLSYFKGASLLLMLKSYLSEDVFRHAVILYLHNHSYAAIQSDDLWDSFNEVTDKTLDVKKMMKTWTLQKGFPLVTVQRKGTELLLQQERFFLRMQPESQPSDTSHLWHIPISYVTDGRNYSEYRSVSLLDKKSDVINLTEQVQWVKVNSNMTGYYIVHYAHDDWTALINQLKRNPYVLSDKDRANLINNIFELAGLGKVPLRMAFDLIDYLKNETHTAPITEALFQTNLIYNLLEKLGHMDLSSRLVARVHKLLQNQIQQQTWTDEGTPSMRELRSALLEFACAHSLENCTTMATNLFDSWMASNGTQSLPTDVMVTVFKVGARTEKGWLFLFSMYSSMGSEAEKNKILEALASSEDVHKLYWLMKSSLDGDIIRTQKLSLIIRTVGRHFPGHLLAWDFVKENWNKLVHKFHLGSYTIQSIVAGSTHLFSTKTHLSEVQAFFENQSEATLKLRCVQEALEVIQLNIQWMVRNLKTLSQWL
The data set is described as follows: Inhibition of recombinant mouse C-terminal His6-tagged IRAP expressed in baculovirus infected BTA-TN-5B1-4 insect cells using L-AMC as substrate measured after 1 hr by fluorescence assay.

Data set [2] concerns the target T2, Antigen peptide transporter 1/2 (Homo sapiens) (UniProt Q03518+Q03519). The data set can be described thus: Inhibition of TAP1/2 in human HeLa cells stably expressing H-2 Kb infected with vaccinia virus containing Ub-SIINFEKL epitope assessed as suppression of Ub-SIINFEKL binding to MHC1 H-2 Kb at cell surface by measuring reduction in 25D1 staining at 50 uM measured after 16 to 24 hrs by flow cytometric method. The class given is cell-based.

In data set [3] the target is T3, Endoplasmic reticulum aminopeptidase 1 (Homo sapiens, UniProt Q9NZ08). The data set is described as follows: Inhibition of recombinant human C-terminal His6-tagged ERAP1 expressed in baculovirus infected BTA-TN-5B1-4 insect cells using L-AMC as substrate measured after 1 hr by fluorescence assay.
T3 sequence (Q9NZ08 whole entry): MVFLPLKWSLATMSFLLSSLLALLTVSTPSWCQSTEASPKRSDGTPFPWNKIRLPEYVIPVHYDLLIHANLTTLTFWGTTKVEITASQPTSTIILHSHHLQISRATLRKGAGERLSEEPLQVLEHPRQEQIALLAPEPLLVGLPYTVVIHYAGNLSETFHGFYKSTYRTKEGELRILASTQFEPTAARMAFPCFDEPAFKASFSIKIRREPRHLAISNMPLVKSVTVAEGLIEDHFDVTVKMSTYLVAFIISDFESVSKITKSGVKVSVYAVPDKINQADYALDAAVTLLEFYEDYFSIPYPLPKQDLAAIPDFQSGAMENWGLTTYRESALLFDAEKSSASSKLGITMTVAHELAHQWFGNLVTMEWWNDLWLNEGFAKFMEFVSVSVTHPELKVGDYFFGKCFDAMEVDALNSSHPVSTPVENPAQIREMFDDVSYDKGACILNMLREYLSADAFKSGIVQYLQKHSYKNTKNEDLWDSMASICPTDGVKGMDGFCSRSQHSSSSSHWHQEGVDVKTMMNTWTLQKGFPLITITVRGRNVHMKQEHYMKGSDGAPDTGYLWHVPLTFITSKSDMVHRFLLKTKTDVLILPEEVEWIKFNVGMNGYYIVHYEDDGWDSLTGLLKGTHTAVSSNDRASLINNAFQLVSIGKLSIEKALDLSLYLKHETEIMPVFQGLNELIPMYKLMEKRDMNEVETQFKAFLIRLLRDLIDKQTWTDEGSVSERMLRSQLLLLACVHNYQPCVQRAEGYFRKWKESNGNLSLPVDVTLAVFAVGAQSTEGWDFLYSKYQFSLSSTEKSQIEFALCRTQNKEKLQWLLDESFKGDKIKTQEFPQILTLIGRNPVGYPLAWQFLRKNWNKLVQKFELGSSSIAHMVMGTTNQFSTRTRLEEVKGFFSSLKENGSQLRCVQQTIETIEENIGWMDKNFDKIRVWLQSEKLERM
For data set [4], the target named is T3, Endoplasmic reticulum aminopeptidase 1. The data set is described as follows: Competitive inhibition of recombinant human C-terminal His6-tagged ERAP1 expressed in baculovirus infected BTA-TN-5B1-4 insect cells using varying levels of L-pNA as substrate incubated for 1 hr and measured for 5 to 10 mins by […] Michaelis-Menten equation analysis.

The target in data set [5] is T2, Antigen peptide transporter 1/2 (Homo sapiens). The data set can be described thus: Inhibition of TAP1/2 in human HeLa cells stably expressing H-2 Kb infected with vaccinia virus containing Ub-SIINFEKL epitope assessed as suppression of Ub-SIINFEKL binding to MHC1 H-2 Kb at cell surface by measuring reduction in 25D1 staining measured after 16 to 24 hrs by flow cytometric method. It counts as cell-based.

For data set [6], the target named is T3, Endoplasmic reticulum aminopeptidase 1. The data set is described as follows: Activation of recombinant human C-terminal His6-tagged ERAP1 expressed in baculovirus infected BTA-TN-5B1-4 insect cells using L-AMC as substrate measured after 1 hr by fluorescence assay.
The target is the same in data set [7]. The data set can be described thus: Activation of recombinant human C-terminal His6-tagged ERAP1 expressed in baculovirus infected BTA-TN-5B1-4 insect cells at 10.7 uM using L-AMC as substrate measured after 1 hr by fluorescence assay relative to control.
Data set [8] has the same target. The data set can be described thus: Inhibition of recombinant human C-terminal His6-tagged ERAP1 expressed in baculovirus infected BTA-TN-5B1-4 insect cells using WRCYEKMALK as substrate measured after 10 mins by LC-MS analysis.
Data set [9] shares this target. The data set can be described thus: Activation of recombinant human C-terminal His6-tagged ERAP1 expressed in baculovirus infected BTA-TN-5B1-4 insect cells assessed as increase in Vmax/[…] ratio using varying levels of L-pNA as substrate incubated for 1 hr and measured for 5 to 10 mins by […] Michaelis-Menten equation analysis relative to control. Summed up: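 ERAP1 initial rates measured under steady-state conditions with the chromogenic substrate leucine p-nitroanilide (L-pNA), allowing a wide substrate range, across several compound concentrations. Rate-versus-substrate curves were fit to an allosteric Michaelis-Menten equation with a Hill coefficient to give V_max and K_half at each compound level. Activity was expressed as V_max/K_half relative to no-compound control.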

Data set [10] shares this target. The data set can be described thus: Competitive inhibition of recombinant human C-terminal His6-tagged ERAP1 expressed in baculovirus infected BTA-TN-5B1-4 insect cells using varying levels of LVAFKARKF as substrate measured at 2.5 mins interval for 20 mins by ABTS reagent based horseradish peroxidase-coupled Michaelis-Menten equation analysis.
The target is the same in data set [11]. The data set can be described thus: Inhibition of ERAP1 in human HeLa cells stably expressing H-2 Kb infected with vaccinia virus containing ss-LEQLE-SIINFEKL epitope assessed as suppression of ss-LEQLE-SIINFEKL binding to MHC1 H-2 Kb at cell surface by measuring reduction in 25D1 staining measured after 16 to 24 hrs by flow cytometric method. The class given is cell-based.

Data set [12] in a line: Activation of recombinant human C-terminal His6-tagged ERAP1 allele 2 mutant expressed in baculovirus infected BTA-TN-5B1-4 insect cells using L-AMC as substrate measured after 1 hr by fluorescence assay.
Data set [13] in a line: Activation of recombinant human C-terminal His6-tagged ERAP1 allele 3 mutant expressed in baculovirus infected BTA-TN-5B1-4 insect cells using L-AMC as substrate measured after 1 hr by fluorescence assay.
Data set [14] in a line: Activation of recombinant human C-terminal His6-tagged ERAP1 5-SNP mutant expressed in baculovirus infected BTA-TN-5B1-4 insect cells using L-AMC as substrate measured after 1 hr by fluorescence assay.

Calls of active or inactive are those of the source. The calls are words filed in the database; no cut-off is given here.

In the case of `COc1ccc(C(=O)O)cc1S(=O)(=O)Nc1cc(C(F)(F)F)ccc1N1CCN(C)CC1`, in data set [1], the half-maximal inhibitory concentration (IC50) was more than 200 µM.
The same measure, in the same setting: in the case of `COc1ccc(C(=O)O)cc1S(=O)(=O)Nc1ccccc1N1CCCCC1` it was more than 200 µM.
Turning to `CC(C)C[C@H](N)CS`, the inhibition entry in [2] was “inactive”.
On to `COc1ccc(C(=O)O)cc1S(=O)(=O)Nc1cc(C)ccc1N1CCCCC1`, for which, in data set [1], the IC50 is more than 200 µM.
Consider `O=C(O)c1ccc(Br)c(S(=O)(=O)Nc2cc(C(F)(F)F)ccc2N2CCCCC2)c1`, for which the IC50 in [1] is more than 200 µM.
On to `O=C(O)c1cccc(S(=O)(=O)Nc2cc(C(F)(F)F)ccc2N2CCCCC2)c1`, for which the IC50 in data set [1] was more than 200 µM.
On the same count and under the same terms, under `O=C(O)c1ccc(Cl)c(S(=O)(=O)Nc2cc(C(F)(F)F)ccc2N2CCCCC2)c1` stands more than 200 µM; under `COc1ccc(C(=O)O)cc1S(=O)(=O)Nc1cc(F)ccc1N1CCCCC1`, more than 200 µM.
In the case of `N=C(NCCc1c[nH]c2ccccc12)NS(=O)(=O)c1cc(F)ccc1F`, in [3], the concentration for half-maximal inhibition (IC50) amounted to 9.2 µM. The Ki in [4] came to 51.7 µM. Also, the inhibition result in [2] was “Active”.
`COC(=O)c1ccc(OC)c(S(=O)(=O)Nc2cc(C(F)(F)F)ccc2N2CCCCC2)c1`: in data set [1], the concentration for half-maximal inhibition (IC50) is more than 200 µM. Moreover, the inhibition entry in data set [5] is “Active”.
Turning to `COc1ccc(C(=O)O)cc1S(=O)(=O)Nc1cc(C(F)(F)F)ccc1N1CCCCC1`, the “inhibition (INH)” value in data set [1] (mouse, 1 h) is “Not Active”. The AC50 in data set [6] is 4.1 µM; in data set [12] it was 880 nM; in [13] it was 3.1 µM; in [14], 2700 nM. For the same compound, in data set [7], the Activity was more than 40%. The IC50 in data set [8] is 5.3 µM; in data set [11] it was 1000 nM. The fold change (FC) in data set [9] was less than 1.8. Also, the Ki in data set [10] worked out at 3.8 µM. In addition, the inhibition result in data set [2] was “inactive”.

The values above are taken from ChEMBL document CHEMBL4376857, “Discovery of Selective Inhibitors of Endoplasmic Reticulum Aminopeptidase 1” (J Med Chem, 2020).
